High-throughput results: PubChem, The Scripps Research Institute Molecular Screening Center
M5 antag: antagonists of human muscarinic M5 receptor (CHRM5); P08912; CHO-hM5 cells, Fluo-8 calcium fluorescence, ACh EC80; inhibition, % at 3 µM; actives 0.59% (n = 360,000); AID 624040;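 active = inhibition above a per-plate cutoff, the mean of that plate's test compounds plus 3 SD, cut at about 27% in these data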;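 note: 0% = acetylcholine EC80 with DMSO and 100% = DMSO without agonist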
M4 antag: blocks acetylcholine activation of human M4 receptor; P08173; CHO-hM4 cells, ACh EC80, Fluo-8 calcium fluorescence; actives 0.73% (n = 360,000); inhibition, % at 3 µM;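 active = inhibition above its plate's cutoff, the mean inhibition of sample wells plus 3 SD, cut at about 27% in these data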;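 note: 0% = acetylcholine EC80 with DMSO and 100% = DMSO without agonist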
Target sequence (P08173 whole entry, looked up): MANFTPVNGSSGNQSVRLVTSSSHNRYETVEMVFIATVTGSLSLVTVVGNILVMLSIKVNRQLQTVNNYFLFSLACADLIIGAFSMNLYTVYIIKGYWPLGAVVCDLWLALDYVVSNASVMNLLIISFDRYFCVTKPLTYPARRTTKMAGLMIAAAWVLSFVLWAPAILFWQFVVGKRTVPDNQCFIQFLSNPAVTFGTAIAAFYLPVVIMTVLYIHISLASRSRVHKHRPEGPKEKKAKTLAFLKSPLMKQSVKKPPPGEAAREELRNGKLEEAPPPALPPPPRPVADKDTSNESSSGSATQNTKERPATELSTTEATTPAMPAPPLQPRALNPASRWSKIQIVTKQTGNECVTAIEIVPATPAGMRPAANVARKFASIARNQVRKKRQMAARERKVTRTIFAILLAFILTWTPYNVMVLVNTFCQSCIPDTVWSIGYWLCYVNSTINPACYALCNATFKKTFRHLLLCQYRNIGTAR
CHRM5 PAM: positive allosteric modulators of human muscarinic M5 receptor; CHO-K1 hM5, Fluo-8 calcium, ACh EC20 PAM; 0% = ACh EC20, 100% = ACh EC100; activation, % at 3 µM; actives 0.3% (n = 360,000);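 active = activation above the run cutoff, the mean activation of all test compounds plus 3 SD, cut at about 18% in these data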
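system = human M5 receptor in CHO-K1 cells | compound = one concentration, 3 µM final (nominal) | schedule = Post-acetylcholine fluorescence recording 140 s | signal = Fluo-8 calcium dye fluorescence, kinetic read | benchmarks = low control EC20 acetylcholine (0%), high control EC100 acetylcholine (100%) | repeats = singlicate, one well per test compound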
M4 PAM: positive allosteric modulators of human muscarinic M4 receptor; P08173; CHO-K1 hM4/Gqi5, Fluo-8 calcium fluorescence, ACh EC20; 0% = ACh EC20, 100% = maximal ACh; activation, % at 3 µM; actives 0.4% (n = 360,000); AID 624126;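 active = activation above its plate's cutoff, the mean activation of sample wells plus 3 SD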
CHRM5 agonist: CHRM5 agonism in calcium assay; P08912; CHO-K1 hM5 cells, Fluo-8 calcium fluorescence; 0% DMSO wells, 100% maximal acetylcholine response; activation, % at 3 µM; actives 0.19% (n = 360,000);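 active = activation above the run's mean over test compounds plus 3 SD, cut at about 23% in these data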;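 note: signal is peak over basal fluorescence ratio across the kinetic read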
CHRM4 agonist: CHRM4 agonism in calcium assay; AID 624127; CHO-K1 hM4/Gqi5, Fluo-8 calcium fluorescence; vehicle 0%, full acetylcholine response 100%; activation, % at 3 µM; P08173; actives 0.14% (n = 360,000);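 active = activation above the run mean over all test wells plus 3 SD, cut at about 32% in these data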;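 note: peak over basal fluorescence ratio per well then scaled between controls; 0% = DMSO wells and 100% = acetylcholine at EC100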
The depositor's hits bear a star. Compounds with a hit are over-represented: about 1.8% of the library has one in this group of screens.

What do the screens show for `O=C(CC(=O)c1cc(Cl)ccc1O)c1ccccc1`?
M5 antag: 1; M4 antag: -8; CHRM5 PAM: 0; M4 PAM: 5; CHRM5 agonist: 1; CHRM4 agonist: 0

How did O=P1(O)Cc2ccccc2-c2ccccc21 do in these assays?
M5 antag: 4; M4 antag: -5; CHRM5 PAM: 10; M4 PAM: 4; CHRM5 agonist: 4; CHRM4 agonist: 1

Results for CCOC(=O)Cn1cnc(-c2ccc([N+](=O)[O-])cc2)c1 ?
M5 antag: 2; M4 antag: 3; CHRM5 PAM: 1; M4 PAM: 27*; CHRM5 agonist: 0; CHRM4 agonist: 3

Results for CS(=O)c1ccccc1-c1nc(-c2ccc([N+](=O)[O-])cc2)no1 (stereo not drawn) ?
M5 antag: -4; M4 antag: 2; CHRM5 PAM: 17; M4 PAM: 15; CHRM5 agonist: 4; CHRM4 agonist: 1

What do the screens show for `O=C(CN1C(=O)COc2ccc(S(=O)(=O)N3CCOCC3)cc21)Nc1cccc(Cl)c1`?
M5 antag: 3; M4 antag: -4; CHRM5 PAM: -3; M4 PAM: -3; CHRM5 agonist: -4; CHRM4 agonist: 2

How did COc1ccc(CN(CCC(c2ccc(F)cc2)C2CCOC(C)(C)C2)C(=O)c2ccco2)cc1 (stereo not drawn) do in these assays?
M5 antag: 36*; M4 antag: 30*; CHRM5 PAM: -20; M4 PAM: -22; CHRM5 agonist: 0; CHRM4 agonist: 7

Results for COc1cc(NCc2ccccc2)c2ncn(Cc3ccccc3)c2c1 ?
M5 antag: -24; M4 antag: -20; CHRM5 PAM: 22*; M4 PAM: 36*; CHRM5 agonist: 10; CHRM4 agonist: 17

What do the screens show for `CC1CCN(C(=O)Cn2cc(C#N)c3ccccc32)CC1`?
M5 antag: 4; M4 antag: 27*; CHRM5 PAM: 14; M4 PAM: -7; CHRM5 agonist: -1; CHRM4 agonist: 2

Results for Cc1cccc[n+]1CC(=O)N1c2ccccc2Sc2ccccc21 ?
M5 antag: 99*; M4 antag: 96*; CHRM5 PAM: -20; M4 PAM: -24; CHRM5 agonist: -11; CHRM4 agonist: 0

How did COc1ccc(-c2nnc(SCC(=O)Nc3ccc(C(=O)O)cc3)n2-c2ccc(Cl)cc2)cc1 do in these assays?
M5 antag: 0; M4 antag: -9; CHRM5 PAM: -3; M4 PAM: 13*; CHRM5 agonist: -1; CHRM4 agonist: 0

Results for CCCCCCn1cc(C(=O)OCC)c(=O)c2cc(F)c(F)cc21 ?
M5 antag: -2; M4 antag: 15; CHRM5 PAM: 16; M4 PAM: 38*; CHRM5 agonist: 0; CHRM4 agonist: -1

Results for CCC(C)[C@H]1CN=C(N)N1CCc1cc(C(F)(F)F)cc(C(F)(F)F)c1 (stereo partly drawn) ?
M5 antag: 29*; M4 antag: 10; CHRM5 PAM: -42; M4 PAM: -8; CHRM5 agonist: -11; CHRM4 agonist: 0

How did Cc1ccc([C@H]2C[C@H](n3cc(C4CC4)nn3)[C@@H](O)CN2C(=O)c2cccs2)cc1 do in these assays?
M5 antag: -14; M4 antag: -4; CHRM5 PAM: -1; M4 PAM: 8; CHRM5 agonist: 2; CHRM4 agonist: 3

Results for COc1ccc(-c2coc3c(C(=O)NCc4ccc(C(F)(F)F)cc4)cccc23)c(C)c1 ?
M5 antag: -5; M4 antag: 4; CHRM5 PAM: -5; M4 PAM: -12; CHRM5 agonist: 1; CHRM4 agonist: 1

How did Cc1c(OCc2ccccc2)c(=O)ccn1Cc1ccc(Cl)cc1 do in these assays?
M5 antag: 1; M4 antag: 0; CHRM5 PAM: -8; M4 PAM: 4; CHRM5 agonist: -4; CHRM4 agonist: 0
